Measurements from the EternaBench riboswitch data.

Test system: MS2 coat protein
Assay: apparent Kd, MS2 coat protein; higher = weaker binding; RNA-MaP array; FMN 200 µM where present
Procedure, shortened: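 Designs were transcribed by stalled E. coli RNA polymerase on Illumina sequencing-chip clusters. They were titrated with SNAP-549-labelled MS2 coat protein from 0.7 or 1.5 nM, doubling to 3 µM, in 100 mM Tris-HCl pH 7.5, 80 mM KCl, 4 mM MgCl2, BSA, DTT, yeast tRNA and Tween-20, without and then with constant ligand. The apparent Kd is the median of filtered per-cluster fits after normalisation of green signal to red-channel RNA signal and control-cluster median Fmax.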

[1] = designed as: OFF switch for flavin mononucleotide, no ligand
[2] = ligand present: flavin mononucleotide, designed as: OFF switch for flavin mononucleotide
[3] = designed as: ON switch for flavin mononucleotide, no ligand
[4] = ligand present: flavin mononucleotide, designed as: ON switch for flavin mononucleotide

Sequence	apparent Kd [1]	apparent Kd [2]	apparent Kd [3]	apparent Kd [4]
AUAUUGUGAGGAUAUCCAAUAUAUGACAUGAGGAUCACCCAUGUUUCCACUCGUACCUCCGGAGAAGGCACUUAUA	24.3 nM	22.8 nM	–	–
AUAUUUUUGUAGAAGGUACGUGAUUAGUCAAAGUAAGGAUAUACUGACAUGAGGAUCACCCAUGUUUUAAUAGUUAACAGUUCU	–	–	12.9 nM	8.01 nM
AUCAAUCGUGUAGGAUAUGCGUGGCGAAGCUAUGCAGAAGGACAUGAGGAUCACCCAUGUCUUUCUGUCUGCGUACAGACAGGA	18 nM	43.4 nM	–	–
AUCAGCUCGUCAGGAUAUACGACACUGCGUCAGCAGUGUGGUAAGAUCACAUGAGGAUCACCCAUGUAGAAGGGACGAGCUGAU	6.87 nM	28.1 nM	–	–
AUCAGCUCGUCAGGAUAUACGUCACUGCGUCAGCAGUGUCGUAAGAUCACAUGAGGAUCACCCAUGUAGAAGGGACGAGCUGAU	5.31 nM	5.49 nM	–	–
AUCAGCUCGUCAGGAUAUACGUCACUGCGUCAGCAGUGUGGUAAGAUCACAUGAGGAUCACCCAUGUAGAAGGGACGAGCUGAC	14.2 nM	306 nM	–	–
AUCAGCUCGUCAGGAUAUACGUCACUGCGUCAGCAGUGUGGUAAGAUCACAUGAGGAUCACCCAUGUAGAAGGGACGGGCUGAU	13.8 nM	253 nM	–	–
AUCAGCUCGUCAGGAUAUACGUCACUGCGUCAGCAGUGUGGUAAGAUCACAUGAGGAUCACCCAUGUAGAAGGGACGUGCUGAU	13.3 nM	314 nM	–	–
AUCAGCUCGUCAGGAUAUACGUCACUGCGUCAGCAGUGUGGUAAGAUCACAUGAGGAUCACCCAUGUAGAAGGUACGAGCUGAU	8.6 nM	13.8 nM	–	–
AUCAGCUCGUCAGGAUAUACGUCACUGCGUCAGCGGUGUGGUAAGAUCACAUGAGGAUCACCCAUGUAGAAGGGACGAGCUGAU	13.6 nM	232 nM	–	–
AUCAGCUCGUCAGGAUAUACGUCACUGCGUCAGUAGUGUGGUAAGAUCACAUGAGGAUCACCCAUGUAGAAGGGACGAGCUGAU	14.5 nM	284 nM	–	–
AUCAGCUCGUCAGGAUAUACGUCACUGUGUCAGCAGUGUGGUAAGAUCACAUGAGGAUCACCCAUGUAGAAGGGACGAGCUGAU	12.9 nM	235 nM	–	–
AUCAGCUCGUCAGGAUAUACGUCACUUCGUCAGCAGUGUGGUAAGAUCACAUGAGGAUCACCCAUGUAGAAGGGACGAGCUGAU	85.7 nM	310 nM	–	–
AUCAGCUCGUCAGGAUAUACGUCAUUGCGUCAGCAGUGUGGUAAGAUCACAUGAGGAUCACCCAUGUAGAAGGGACGAGCUGAU	13.9 nM	286 nM	–	–
AUCAGCUCGUCAGGAUAUACGUCGUGGUAAGAUCACAUGAGGAUCACCCAUGUAGAAGGGACGAGCUGAUAAGCACGAAAGUGC	745 nM	47.1 nM	–	–
AUCAGCUCGUCAGGAUAUUCGUCACUGCGUCAGCAGUGUGGUAAGAUCACAUGAGGAUCACCCAUGUAGAAGGGACGAGCUGAU	8.23 nM	19.2 nM	–	–
AUCAUCUUAUCAGGAUAUGCGAGUCGACGAAAGUAGACAAUCUUGAUAACAUGAGGAUCACCCAUGUAGAAGGGAUGAGAUGAU	48.1 nM	51.7 nM	–	–
AUCAUUCGUGUAGGAUAUGCGUGGCGAAGCUAUGCAGAAGGACAUGAGGAUCACCCAUGUCUUUCUGUCUGUGUACAGACAGGA	22.2 nM	94.8 nM	–	–
AUCCCGAUAGUAGGAUAUUUCUGCAGUUGUGGUUAGAUCGCCCUACAUGAGGAUCACCCAUGUAGAGAGAAGGACUGUGGUUAU	5.7 nM	8.54 nM	–	–
AUCCUACAUGAGGAUCACCCAUGUGACGCCUCAAUAGGAUAUGCGUGUGCCUUGGCGCAUGCAGAAGGAUUGAAGC	–	–	285 nM	48.1 nM
AUCCUGCGAGGAUAUACAUAGUGACGUCUGUUAGGUCUCAAACAUGAGGAUCACCCAUGUAGAAGGUGCGUCAC	19.4 nM	18.2 nM	–	–
AUCCUGCGAGGAUAUACAUAGUUUUGUUUGUUUUGUCUCAAACAUGAGGAUCACCCAUGUAGAAGGUGCGUCAC	155 nM	130 nM	–	–
AUCGACAGUGUCAGGAUAUCUCACCCGAGUGGGCGAGAGAAGGGACAUGAGGAUCACCCAUGUGCGUUCUCUAA	27.5 nM	174 nM	–	–
AUCGGAUUGUAGAAGGGUGACAUGAGGAUCACCCAUGUUCAAAUGCGUUUUUCGGUAAUUGUUCCACAGGAUAUACUGUCCGAG	–	–	675 nM	139 nM
AUCGUGUUAGGAUAUGCAUGUCGCUGGGUAGCUAGCGAUAGGCAGAAGGAACAUGAGGAUCACCCAUGUUCGGG	158 nM	78 nM	–	–
AUGAGGUCAGGAUAUGCAUGGCGGGACUUGCGUCGUGGCGUGCAGAAGGGACAUGAGGAUCACCCAUGUGGAGC	73.4 nM	169 nM	–	–
AUGCAGGGCGAGAAGGAGCGACAUGAGGAUCACCCAUGUAUCUUCAACUCGCUAGGAUAUCGGGUUGUAUUGAAAAUUAUUGAA	4.86 nM	5.5 nM	–	–
AUGCCGUGCAGAGCGCGACGGCGUACAUGAGGAUCACCCAUGUAGGAUAUACUACACAAAGUGUAGUAGAAGGACAUGCGACUG	62 nM	145 nM	–	–

Sequence	apparent Kd [1]	apparent Kd [2]	apparent Kd [3]	apparent Kd [4]
AUGCUAGUGUGAGGAUAUUAUUGACAUGAGGAUCACCCAUGUGUGAGUCCAACAUGAGCUACAGUUAAGAAGGUACAUUAGCAU	45.5 nM	38.1 nM	–	–
AUGCUUCACACAGGAUAUACAUGAGGAUCACCCAUGUGUGGGCGGUAGCUCGAAAGAGCUACCGGGUAGAAGGGUGUGAAGCAU	27.1 nM	132 nM	–	–
AUGGUACAUGAGGAUCACCCAUGUCCAGCAAAUCAAGGAUAUGGACGACAAAUUUCUCGGCCAGAAGGUGAAACAA	–	–	39.4 nM	21.5 nM
AUGGUGCAGGUACAGGAUAUGUUGCUCGUAACAUGAGGAUCACCCAUGUACCUAUGAGAUUAAAUGCAGAAGGGUGCACACCAAA	–	–	538 nM	20.6 nM
AUGGUUCGGUCAGGAUAUCGUAGAUUGAAUAGUAUGAUUUACAUGAGGAUCACCCAUGUUACAUACGAGAAGGGACCGAAUCAU	15.5 nM	10.4 nM	–	–
AUGGUUGUCGUAGGAUAUGUAGGAUAUUCCUACAUGAGGAUCACCCAUGUUCGCAUGGAAGAAGGACGGAAGGACGAUGACCAG	–	–	452 nM	163 nM
AUGUAGAACGUAGGAUAUCAAUGAGGAUCACCCUGAGAAGGACGUGAGGACAUGAGGAUCACCCAUGUGGAUCACCCAUGUCAU	160 nM	134 nM	–	–
AUGUAGUGCGAAGGAUAUGCGACUGCCUCGGCCGCAGAAGGUCGCACAUGAGGAUCACCCAUGUGCGGUGCAAAGAGUGGUUCU	111 nM	76.3 nM	–	–
AUGUCCUGAGGAUAUGGUCCAUUACACAUGAGGAUCACCCAUGUGGGUCUCGCCUGUAGGCCAGAAGGUAGGUCUU	52.8 nM	49.5 nM	–	–
AUGUGCCGGUCAGGAUAUCAACCACAUUGGCCAUGAGAAGGGACAGCACAUGAGGAUCACCCAUGUACACGCUGUGCGGAUGGG	273 nM	122 nM	–	–
AUGUGGUGCGUAGGAUAUCAUUAAAGAAAACCCUGAGAAGGACGUGAGGACAUGAGGAUCACCCAUGUGGAUCACCCAUGUCAA	316 nM	278 nM	–	–
AUGUGUCUUCGCGUCCUGCCCGGACAUGAGGAUCACCCAUGUAGAAGGCGGUGGCAAUGCUAGACCGAGGAUAUACAUGCAAAC	17.8 nM	51.3 nM	–	–
AUGUUACAUGAGGAUCACCCAUGUGAGGAUAUGUGUACCCGUAAAAAAGUGUCGGGCCACAGAAGGCAUUUGGA	47.3 nM	75 nM	–	–
AUGUUACAUGAGGAUCACCCAUGUGAGGAUAUGUGUACCGGUAAAAAAGUGUUUGGCCACAGAAGGCAUUUGGA	28.7 nM	26.9 nM	–	–
AUGUUACAUGAGGAUCACCCAUGUGAGGAUAUGUGUAUCCCUAAAAAAGUGUGGGACCAUAGAAGGCAUUUGGA	59.1 nM	64.1 nM	–	–
AUGUUGAGCAGUGUAUUAAGAUCACAUGAGGAUCACCCAUGUAGAAGGCACGAGCUGAUCGCUCGUGAGGAUAUGCAUCACUGC	7.12 nM	29.2 nM	–	–
AUGUUGUCAGGAUAUCUUACAUAACAAUCGUUGUUACCAUUGGAGAAGGGACAUGAGGAUCACCCAUGUUAGCC	20.8 nM	23 nM	–	–
AUGUUUAAUGCAGGAUAUGAUUAACAUGAGGAUCACCCAUGUGGUGUUGUGAGUAAGGAGAGUGAUCAGAAGGGCAUUUUUUUU	–	–	592 nM	540 nM
AUUAAACAUGAGGAUCACCCAUGUAAUAAUAUGGGAGGAUAUGCGAAUUUAAUUAUUUAAGCAGAAGGCCUAAUUA	–	–	63 nM	19.2 nM
AUUAAUAAGUAGAAGGACGGAGAGUAUGAAGUCGUAGGAUAUACAUAAGACAUGAGGAUCACCCAUGUAUGUAUUUUGGGUAUG	12.9 nM	12.9 nM	–	–
AUUAGGUAAGGAUAUACAUGAGGAUCACCCAUGUAGGUUAACGCAACCGGGUCCGGCUGUAGAAGGUGCAACGU	32.5 nM	32.6 nM	–	–
AUUAUAUAGUUAGGAUAUUGAUUAUUAUUUUAACAUGAGGAUCACCCAUGUAGCCUUAUGUAUAACAAGAAGGAACAUUUAUUA	114 nM	132 nM	–	–
AUUAUGACCGAGUUAUAGUUCCAAACAUGAGGAUCACCCAUGUAGGAUAUCAGCACGAUAAGUGCUGAGAAGGACAUCUCGGUC	14.9 nM	16.1 nM	–	–
AUUAUGUAAGGAUAUCUUACAUGUGACUUCGGUCACUGUUAAGAGAAGGUACAUGAGGAUCACCCAUGUAUAAC	19.6 nM	22.4 nM	–	–
AUUAUGUUAGGAUAUGCUUAUGGUGGAUAGUCCAAUAUGGUGCAGAAGGGACAUGAGGAUCACCCAUGUACUGA	83.2 nM	90.3 nM	–	–
AUUAUUAAAGUGAGGAUAUCUAGAGCCUCGGCUCUAGAGAAGGCACAUGAGGAUCACCCAUGUCUCAAUUAUUA	19.1 nM	56.1 nM	–	–
AUUAUUAAGUUAGGAUAUAGUAAAAUAAUUUAAUUAGAAGGAGCUCACAUGAGGAUCACCCAUGUAAGAGGAUCACCCAUGUAU	22.3 nM	16.5 nM	–	–
